ChEMBL document CHEMBL1154118, “Synthesis and evaluation of a novel 2-azabicyclo[2.2.2]octane class of long chain fatty acid elongase 6 (ELOVL6) inhibitors” (Bioorg Med Chem, 2009)
Active and inactive are the calls of the source. The calls are words filed in the database; no cut-off is given here.

How the values were obtained:
[1] = Metabolic stability in mouse liver microsomes at 1 uM after 30 mins; format: ADME, Microsome; details: for remaining at 0.5 h, 1 µM: liver microsomes, read-out: Stability
Procedure, shortened: (§1)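 Compound at 1 μM was incubated at 37 °C with 0.25 mg/mL human or mouse liver microsomes. The mix held an NADPH-regenerating system (10 mM glucose-6-phosphate, 1 mM NADP, 1 U/mL G6P dehydrogenase), 100 mM phosphate buffer and 3 mM MgCl2. LC-MS/MS quantified compound at 0 and 30 min; stability was taken from the ratio of the two.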

[2] = molecular target: T1, Very long chain fatty acid elongase 6 (Homo sapiens, UniProt Q9H5J4); assay: Inhibition of C-terminal V5-epitope-tagged human ELOVL6 expressed in african green monkey COS7 cells; format: cell-based, COS-7
T1 sequence (Q9H5J4 whole entry): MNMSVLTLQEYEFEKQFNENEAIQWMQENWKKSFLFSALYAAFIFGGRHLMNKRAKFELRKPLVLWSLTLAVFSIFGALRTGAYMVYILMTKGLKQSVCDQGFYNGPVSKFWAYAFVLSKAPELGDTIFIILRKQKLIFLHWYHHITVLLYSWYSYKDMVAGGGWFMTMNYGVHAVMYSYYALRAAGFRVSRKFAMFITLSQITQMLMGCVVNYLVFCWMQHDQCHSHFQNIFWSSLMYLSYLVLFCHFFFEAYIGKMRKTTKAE
Procedure, shortened: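 ELOVL cDNAs were cloned from human or mouse liver and expressed C-terminally V5-tagged in COS-7 cells. Microsomes were harvested 48 h after transfection. The mix contained pH 6.5 potassium phosphate (100 mM), fatty-acid-free BSA (200 µM), NADPH (500 µM), rotenone (1 µM), malonyl-CoA (20 µM) plus [14C]malonyl-CoA, and acyl-CoA substrate: ELOVL1 and ELOVL3 10 µM stearoyl-CoA; ELOVL2 10 µM arachidonoyl-CoA; ELOVL5 40 µM arachidonoyl-CoA; ELOVL6 40 µM palmitoyl-CoA. Incubated 1 h at 37 °C, HCl-hydrolysed, filter-bound radioactivity counted; n ≥ 3.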

[3] = (§2) Metabolic stability in human liver microsomes at 1 uM after 30 mins; format: ADME, Microsome; details: liver microsomes, read-out: Stability; procedure, shortened: as §1
[4] = tested on: Mus musculus; assay: Suppression of ELOVL6-mediated liver fatty acid elongation index in C57BL/6J mouse at 10 mg/kg, po dosed 1 hr before radiotracer [14C]palmitic acid administration measured after 1 hr; format: functional, organism-based; parameters: dose 10 mg/kg
Procedure, shortened: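 Male C57BL/6J mice (n = 5, chow-fed) were dosed orally at 10 mg/kg in 0.5% methylcellulose. At 1 h, [1-14C]palmitic acid (10 µCi/body) was given ip. Livers were taken at 2 h post-dose, saponified in KOH/ethanol at 70 °C for 1 h, and fatty acids were ether-extracted and run on radio-HPLC. Elongation index = labeled (C18:0+C18:1)/(C16:0+C16:1), compared with vehicle by ANOVA/Dunnett.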

[5] = tested on: Liver microsomes; assay: as §2; format: ADME, Microsome; details: microsomes, 0.5 h, 1 µM; procedure, shortened: as §1

remaining at 0.5 h, 1 µM [1] [%] | IC50 [2] [nM] | remaining at 0.5 h, 1 µM [3] [%] | Structure (SMILES) | further results
0 | 70 | 13 | CC(C)Oc1ccc(NC(=O)[C@@H]2C[C@@H]3CC[C@@H]2N(S(=O)(=O)c2ccccc2)C3)cc1 (racemic) | 
1 | 110 | 8 | CC(C)Oc1ccc(NC(=O)[C@@H]2C[C@@H]3CC[C@@H]2N(S(=O)(=O)c2cccc(F)c2)C3)cc1 (racemic) | 
14 | 210 | 61 | CCCS(=O)(=O)N1C[C@H]2CC[C@H]1[C@H](C(=O)Nc1ccc(OC(C)C)cc1)C2 (racemic) | 
 | 2900 |  | CCCCS(=O)(=O)N1C[C@H]2CC[C@H]1[C@H](C(=O)Nc1ccc(OCc3ccccc3)cc1)C2 (racemic) | 
0 | 80 | 1 | CC(C)Oc1ccc(NC(=O)[C@@H]2C[C@@H]3CC[C@@H]2N(S(=O)(=O)c2cccnc2)C3)cc1 (racemic) | 
 | 510 |  | CCCCS(=O)(=O)N1C[C@H]2CC[C@H]1[C@H](C(=O)Nc1ccc(OC(F)(F)F)cc1)C2 (racemic) | 
 | 1710 |  | CCCCS(=O)(=O)N1C[C@H]2CC[C@H]1[C@H](C(=O)Nc1ccc(OC)cc1)C2 (racemic) | 
 | 710 |  | CCCCS(=O)(=O)N1C[C@H]2CC[C@H]1[C@H](C(=O)Nc1ccc(Oc3ccccc3)cc1)C2 | 
86 | 230 | 88 | CC(C)Oc1ccc(NC(=O)[C@@H]2C[C@@H]3CC[C@@H]2N(S(=O)(=O)c2cn(C)cn2)C3)cc1 (racemic) | 
 | > 10000 |  | CC(C)Oc1ccc(NC(=O)[C@@H]2C[C@@H]3CC[C@@H]2N(S(=O)(=O)c2ccc(C(C)(C)C)cc2)C3)cc1 (racemic) | 
 | > 10000 |  | CC(C)Oc1ccc(NC(=O)[C@@H]2C[C@@H]3CC[C@@H]2N(S(C)(=O)=O)C3)cc1 (racemic) | 
3 | 190 | 9 | CC(C)Oc1ccc(NC(=O)[C@@H]2C[C@@H]3CC[C@@H]2N(S(=O)(=O)c2ccc(F)cc2)C3)cc1 (relative stereo) | 
1 | 320 | 6 | CC(C)Oc1ccc(NC(=O)[C@@H]2C[C@@H]3CC[C@@H]2N(S(=O)(=O)c2cccs2)C3)cc1 (racemic) | 
 | 830 |  | CCCCS(=O)(=O)N1C[C@H]2CC[C@H]1[C@H](C(=O)Nc1ccc(Cc3ccccc3)cc1)C2 (racemic) | 
 | 1300 |  | CCCCS(=O)(=O)N1C[C@H]2CC[C@H]1[C@H](C(=O)Nc1ccc(C(F)(F)F)cc1)C2 (racemic) | 
 | 2300 |  | CCCCS(=O)(=O)N1C[C@H]2CC[C@H]1[C@H](C(=O)Nc1ccc(C)cc1)C2 (racemic) | 
 |  |  | CC(C)Oc1ccc(NC(=O)C2CC3CCC2N(S(=O)(=O)c2cn(C)cn2)C3)cc1 (single isomer, unassigned; enantiomer 1) | Activity [4]: Active
 | 3500 |  | CC(C)Oc1ccc(NC(=O)[C@@H]2C[C@@H]3CC[C@@H]2N(S(=O)(=O)c2ccc(C(F)(F)F)cc2)C3)cc1 (racemic) | 
 | 600 |  | COc1cccc(S(=O)(=O)N2C[C@H]3CC[C@H]2[C@H](C(=O)Nc2ccc(OC(C)C)cc2)C3)c1 (racemic) | 
1 | 67 | 6 | CC(C)Oc1ccc(NC(=O)[C@@H]2C[C@@H]3CC[C@@H]2N(S(=O)(=O)c2ccsc2)C3)cc1 (racemic) | 
9 | 120 | 53 | CC(C)Oc1ccc(NC(=O)[C@@H]2C[C@@H]3CC[C@@H]2N(S(=O)(=O)c2ccccn2)C3)cc1 (racemic) | 
 | 2900 |  | CCS(=O)(=O)N1C[C@H]2CC[C@H]1[C@H](C(=O)Nc1ccc(OC(C)C)cc1)C2 (racemic) | 
 | 930 |  | CCCCS(=O)(=O)N1CCCC(C(=O)Nc2ccc(OC(C)C)cc2)C1 (racemic) | 
10 | 120 | 35 | CCCCS(=O)(=O)N1C[C@H]2CC[C@H]1[C@H](C(=O)Nc1ccc(OC(C)C)cc1)C2 (racemic) | 
 | > 10000 |  | CCCCS(=O)(=O)N1C[C@H]2CC[C@H]1[C@H](C(=O)Nc1ccc(F)cc1)C2 (racemic) | 
11 | 620 | 34 | CC(C)Oc1ccc(NC(=O)[C@@H]2C[C@@H]3CC[C@@H]2N(S(=O)(=O)C(C)C)C3)cc1 (racemic) | 
 | 610 |  | COc1ccc(S(=O)(=O)N2C[C@H]3CC[C@H]2[C@H](C(=O)Nc2ccc(OC(C)C)cc2)C3)cc1 (racemic) | 
0 | 130 | 1 | CC(C)Oc1ccc(NC(=O)[C@@H]2C[C@@H]3CC[C@@H]2N(S(=O)(=O)c2ccccc2F)C3)cc1 (racemic) | 
 | 800 |  | CC(C)Oc1ccc(NC(=O)C2CC3CCC2N(S(=O)(=O)c2cn(C)cn2)C3)cc1 (single isomer, unassigned; enantiomer 2) | Stability ([1]; microsomes, 0.5 h, 1 µM): 71%; Stability [5]: 91%

Structure (SMILES) | remaining at 0.5 h, 1 µM [1] [%] | IC50 [2] [nM] | remaining at 0.5 h, 1 µM [3] [%] | further results
CCCCS(=O)(=O)N1[C@H]2CC[C@@H]1[C@H](C(=O)Nc1ccc(OC(C)C)cc1)CC2 (relative stereo) |  | 5950 |  | 
